Results as given in ChEMBL document CHEMBL1132160, “Structure-antiviral activity relationship in the series of pyrimidine and purine N-[2-(2-phosphonomethoxy)ethyl] nucleotide analogues. 1. Derivatives substituted at the carbon atoms of the base” (J Med Chem, 1999).
Converted amounts (≈) assume the structure as drawn.

Experiments:
Cytomegalovirus [1] = assay: Inhibitory activity against cytomegalovirus (CMV) AD 169 strain; assay type: functional, organism-based; conditions: Human betaherpesvirus 5
How it was run: (§1)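 HEL cell cultures, grown to confluence, received 100 CCID50 of virus. After 1 h adsorption, the inoculum was removed and the cultures were incubated with serial concentrations of compound (400, 200, 100, ... μg/mL).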

Cytomegalovirus [2] = assay: Inhibitory activity against cytomegalovirus (CMV) Davis strain; assay type: functional, organism-based; conditions: Human betaherpesvirus 5; how it was run: as §1
[3] = Inhibitory activity against murine sarcoma virus induced transformation of murine C3H/3T3 embryo fibroblasts; assay type: functional, Mus musculus
How it was run: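 Murine C3H/3T3 embryo fibroblasts were seeded at 5 × 10⁵ cells/mL. After 24 h they were infected with 80 focus-forming units of MSV for 90–120 min at 37 °C. The medium was then replaced with fresh medium containing various compound concentrations, and transformation was examined microscopically after 6 days.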

Vaccinia virus [4] = assay: Inhibitory activity against vaccinia virus (VV); assay type: functional, organism-based; conditions: Orthopoxvirus vaccinia
How it was run: (§2)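 Confluent E6SM cell cultures were inoculated with 100 CCID50 of virus and left for 1 h adsorption, then residual virus was removed. Cultures were incubated with test compound at serial concentrations (400, 200, 100, ... μg/mL). Virus-induced cytopathicity was scored once it reached completion in untreated infected control cultures.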

Human alphaherpesvirus 2 [5] = assay: Inhibitory activity against herpes simplex virus type 2 (HSV-2) G strain; assay type: functional, organism-based
How it was run: (§3)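 Confluent E6SM cell cultures were inoculated with 100 CCID50 of virus and allowed 1 h for adsorption. Residual virus was then removed, and the cells were incubated with test compound at 400, 200, 100, ... μg/mL. Viral cytopathicity was scored once it reached completion in untreated infected controls.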

MT4 = assay: Inhibitory activity of compound against human immunodeficiency virus type 1 (HIV-1) induced cytopathogenicity in MT-4 cells; NA=Not Active; assay type: functional, cell-based
How it was run: (§4)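 Human MT-4 cells (~4 × 10⁵ cells/mL) were infected with 100 CCID50 of HIV-1 (IIIB)/mL and seeded into wells containing compound dilutions. After 5 days at 37 °C, viable cells were counted by trypan blue exclusion in a blood cell counting chamber.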

Human alphaherpesvirus 1 [6] = assay: Inhibitory activity against herpes simplex virus type 1 (HSV-1) KOS strain; assay type: functional, organism-based; how it was run: as §3
Human alphaherpesvirus 1 [7] = assay: Inhibitory activity against herpes simplex virus type 1 (HSV-1) KOS strain.; assay type: functional, organism-based; how it was run: as §3
E6SM [8] = assay: Inhibitory activity against herpes simplex virus type 2 (HSV-2) Lyons strain.; assay type: functional, cell-based, Homo sapiens; how it was run: as §3
Vaccinia virus [9] = assay: Inhibitory activity against vaccinia virus (VV).; assay type: functional, organism-based, Orthopoxvirus vaccinia; how it was run: as §2
Human alphaherpesvirus 1 [10] = assay: Inhibitory activity against herpes simplex virus type 1 thymidine kinase (HSV-1 TK-) VMW 1837 strain.
Human alphaherpesvirus 1 [11] = assay: Inhibitory activity against herpes simplex virus type 1 (HSV-1) F strain; assay type: functional, organism-based; how it was run: as §3
Human alphaherpesvirus 1 [12] = assay: Iactivity against herpes simplex virus type 1 (HSV-1) McIntyre strain.; assay type: functional, organism-based; how it was run: as §3
Human alphaherpesvirus 2 [13] = assay: Inhibitory activity against herpes simplex virus type 2 (HSV-2) G strain.; assay type: functional, organism-based; how it was run: as §3
Human alphaherpesvirus 2 [14] = assay: Inhibitory activity against herpes simplex virus type 2 (HSV-2) 196 strain.; assay type: functional, organism-based; how it was run: as §3
E6SM [15] = assay: Compound was evaluated for inhibitory activity against herpes simplex virus type 1 thymidine kinase (HSV-1 TK-) B2006 strain; NA=not active; assay type: functional, cell-based, Homo sapiens; how it was run: as §3
[16] = test system: Human immunodeficiency virus 2; assay: Inhibitory activity against human immunodeficiency virus type 2 (HIV-2) induced cytopathogenicity in MT-4 cells; assay type: functional, organism-based; conditions: Human immunodeficiency virus 2, MT4
[17] = test system: Human immunodeficiency virus 1; assay: Inhibition of human immunodeficiency virus type 1 (HIV-1) induced cytopathogenicity in CEM cells; assay type: functional, organism-based; conditions: Human immunodeficiency virus 1, CCRF-CEM
How it was run: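 CEM cells (~3 × 10⁵ cells/mL) were infected with 100 CCID50 of HIV-1 (IIIB)/mL and plated with dilutions of compound. After 4 days at 37 °C, giant cell formation was assessed microscopically.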

[18] = test system: Human immunodeficiency virus 2; assay: Inhibition of human immunodeficiency virus type 2 (HIV-2) induced cytopathogenicity in CEM cells; assay type: functional, organism-based; conditions: Human immunodeficiency virus 2, CCRF-CEM
[19] = test system: Human immunodeficiency virus 1; assay: Inhibitory activity of compound against human immunodeficiency virus type 1 (HIV-1) induced cytopathogenicity in MT-4 cells; assay type: functional, organism-based; conditions: Human immunodeficiency virus 1, MT4; how it was run: as §4
Human alphaherpesvirus 2 [20] = assay: Inhibitory activity against herpes simplex virus type 2 (HSV-2) Lyons strain; assay type: functional, organism-based; how it was run: as §3
Human alphaherpesvirus 1 [21] = assay: Inhibition of herpes simplex virus type 1 (HSV-1) F strain; assay type: functional, organism-based; how it was run: as §3
HEL [22] = assay: Compound was evaluated for inhibitory activity against cytomegalovirus (CMV) AD 169 strain; NA=not active; assay type: functional, cell-based, Homo sapiens; how it was run: as §1
HEL [23] = assay: Compound was evaluated for inhibitory activity against cytomegalovirus (CMV) Davis strain; NA=Not Active; assay type: functional, cell-based, Homo sapiens; how it was run: as §1
Human alphaherpesvirus 1 [24] = assay: Inhibitory activity against herpes simplex virus type 1 (HSV-1) McIntyre strain; assay type: functional, organism-based; how it was run: as §3
[25] = Inhibitory activity against herpes simplex virus type 2 (HSV-2) 196 strain; assay type: functional; how it was run: as §3
HEL [26] = assay: Compound was evaluated for inhibitory activity against varicella zoster virus thymidine kinase (VZV TK+) YS strain; NA=not active; assay type: functional, cell-based, Homo sapiens; how it was run: as §1
HEL [27] = assay: Compound was evaluated for inhibitory activity against varicella zoster virus thymidine kinase (VZV TK+) OKA strain; NA=Not Active; assay type: functional, cell-based, Homo sapiens; how it was run: as §1
HEL [28] = assay: Compound was evaluated for inhibitory activity against varicella zoster virus thymidine kinase (VZV TK-) 07/1 strain; NA=not active; assay type: functional, cell-based, Homo sapiens
Vaccinia virus [29] = assay: Compound was evaluated for inhibitory activity against vaccinia virus (VV); NA=not active; assay type: functional, organism-based, Orthopoxvirus vaccinia; how it was run: as §2

Row | Compound | EC50 (Cytomegalovirus [1]) [µg/mL] | EC50 (Cytomegalovirus [2]) [µg/mL] | EC50 [3] [µg/mL] | EC50 (Vaccinia virus [4]) [µg/mL] | EC50 (Human alphaherpesvirus 2 [5]) [µg/mL] | EC50 (MT4) | EC50 (Human alphaherpesvirus 1 [6]) [µg/mL] | EC50 (Human alphaherpesvirus 1 [7]) | EC50 (E6SM [8]) | EC50 (Vaccinia virus [9]) | EC50 (Human alphaherpesvirus 1 [10]) | EC50 (Human alphaherpesvirus 1 [11]) | EC50 (Human alphaherpesvirus 1 [12]) | EC50 (Human alphaherpesvirus 2 [13]) | EC50 (Human alphaherpesvirus 2 [14]) | EC50 (E6SM [15]) | EC50 [16] [µg/mL] | EC50 [19] [µg/mL] | EC50 (HEL [22]) | EC50 (HEL [23]) | further results
1 | Nc1ccnc2c1ncn2CCOCP(=O)(O)O | > 400 | > 400 | 13.8 (≈ 50.7 µM) | > 400 | > 400 | Not Active | > 400 |  |  |  |  |  |  |  |  |  |  |  |  |  | 
2 | CC(C)OP(=O)(COCCn1ncc(N)nc1=O)OC(C)C | > 100 | > 100 | > 100 |  |  | Not Active |  | Not Active | Not Active | Not Active | Not Active | Not Active | Not Active | Not Active | Not Active |  |  |  |  |  | 
3 | Nc1ncnc2c1nc(Br)n2CCOCP(=O)(O)O | > 50 | > 50 | > 200 |  |  |  |  | Not Active | Not Active | Not Active | Not Active | Not Active | Not Active | Not Active | Not Active | Not Active | > 100 | > 100 |  |  | EC50 [17]: > 100 µg/mL; EC50 [18]: > 100 µg/mL
4 | CCOP(=O)(O)COCCn1cnc2c(N)nc(N)nc21 |  |  | > 200 | > 400 | 70 (≈ 221 µM) |  | 300 (≈ 949 µM) |  |  |  |  |  |  |  |  |  | > 400 | > 100 | Not Active | Not Active | EC50 (Human alphaherpesvirus 2 [20]): 150 µg/mL (≈ 474 µM); EC50 (Human alphaherpesvirus 1 [21]): 200 µg/mL (≈ 632 µM); EC50 (Human alphaherpesvirus 1 [24]): 300 µg/mL (≈ 949 µM); EC50 [25]: 300 µg/mL (≈ 949 µM)
5 | CC(C)OP(=O)(COCCn1ccc(O)cc1=O)OC(C)C |  |  |  |  |  |  |  | Not Active | Not Active | Not Active | Not Active | Not Active | Not Active | Not Active | Not Active |  |  | > 200 | Not Active | Not Active | EC50 (HEL [26]): Not Active; EC50 (HEL [27]): Not Active; EC50 (HEL [28]): Not Active
6 | Cc1cn(CCOCP(=O)(O)O)c(=O)nc1N |  |  | > 200 |  |  |  |  | Not Active | Not Active |  | Not Active | Not Active | Not Active | Not Active | Not Active | Not Active |  | > 100 | Not Active | Not Active | EC50 (Vaccinia virus [29]): Not Active; EC50 (HEL [26]): Not Active; EC50 (HEL [27]): Not Active; EC50 (HEL [28]): Not Active
